Like-named read-outs stand apart in the source and are kept apart here.
Legend:
[1] = tested on: c-Jun-driven gene Cyclin D1; test: Cell-based assay of c-Jun-driven gene Cyclin D1 expression; conditions: SI Figure 7
[2] = biological target: MLL-GACKIX complex (GACKIX domain of CBP/p300) (Mus musculus, UniProt P45481); format: binding
Summary of the method: (§1)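 Test compound added at increasing concentrations to the preformed GACKIX domain complex with either fluorescein-tagged MLL activation-domain peptide or fluorescein-tagged pKID peptide. Displacement was tracked as the change in fluorescence polarization.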

[3] = biological target: GACKIX domain of CBP/p300 (Mus musculus, UniProt P45481); test: Ligand-detected 1D 1H-NMR binding to GACKIX with MLL and KID peptide competition; conditions: sekikaic acid 15 μM, GACKIX 5 μM, MLL and pKID peptide 15 μM each
GACKIX domain of CBP/p300, sequence (P45481 586-665 limits assumed): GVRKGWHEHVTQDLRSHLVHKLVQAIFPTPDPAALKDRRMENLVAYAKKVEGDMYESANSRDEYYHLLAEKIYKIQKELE
Summary of the method: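 Aromatic 1H resonances of the test compound (15 μM) were recorded alone and after adding GACKIX (5 μM). MLL and pKID peptides (15 μM each) were then added singly or together. Resonance positions were compared with the unbound-state spectrum to judge reversal of binding.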

[4] = biological target: T1, VP2-Med15(107-357) (Saccharomyces cerevisiae, UniProt P19659); test: Competitive FP binding assay of VP2 with Med15; conditions: specificity
T1 sequence (P19659 107-357): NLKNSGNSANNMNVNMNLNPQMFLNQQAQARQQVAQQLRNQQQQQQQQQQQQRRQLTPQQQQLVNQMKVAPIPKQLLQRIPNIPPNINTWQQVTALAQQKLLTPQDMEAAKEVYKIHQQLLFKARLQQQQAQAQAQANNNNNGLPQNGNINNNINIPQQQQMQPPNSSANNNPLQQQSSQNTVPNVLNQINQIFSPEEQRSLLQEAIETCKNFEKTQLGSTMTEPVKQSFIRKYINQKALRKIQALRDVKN

[5] = biological target: Fl-KID-GACKIX complex (GACKIX domain of CBP/p300) (Mus musculus, UniProt P45481); test: Fluorescence polarization inhibition of the Fl-KID-GACKIX complex; format: binding
Fl-KID-GACKIX complex (GACKIX domain of CBP/p300), sequence (P45481 586-665 limits assumed, one chain of several): as the sequence (P45481 586-665 limits assumed) above
Summary of the method: as §1

MLL-GACKIX complex (GACKIX domain of CBP/p300), sequence (P45481 586-665 limits assumed, one chain of several): as the sequence (P45481 586-665 limits assumed) above

## CCCc1cc(OC)cc(O)c1C(=O)Oc1c(OC)cc(CCC)c(C(=O)O)c1O [sekikaic acid]
[1]
  Effect on expression of c-Jun-driven gene Cyclin D1 in cells: dose dependent down regulation
[2]; read-out: IC50, inhibition of the MLL-GACKIX complex, FP, fluorescein-tagged MLL
  IC50: 34 µM
[3]
  Reversibility of binding to GACKIX: reversible
[4]
  Inhibition of VP2-Med15(107-357) (in words): did not significantly inhibit

## Cc1cc(OC(=O)c2c(C)cc(O)cc2O)cc(O)c1C(=O)O [lecanoric acid, reference compound]
[1]
  Effect on expression of c-Jun-driven gene Cyclin D1 in cells: no effect
[5]; competitive FP binding assay
  Inhibition of Fl-KID binding to GACKIX (in words): unable to significantly inhibit
[2]; competitive FP binding assay
  Inhibition of Fl-MLL binding to GACKIX (in words): unable to significantly inhibit

## CCCCCc1c2c(cc(O)c1C(=O)O)OC(=O)c1c(cc(OC)cc1C(=O)CCCC)O2 [lobaric acid]
[1]
  Effect on expression of c-Jun-driven gene Cyclin D1 in cells: dose dependent down regulation
[5]
  IC50: 25 µM
[2]
  IC50: 17 µM
